We go through 16 compounds from ChEMBL document CHEMBL4346689, “Novel benzenesulfonamide and 1,2-benzisothiazol-3(2H)-one-1,1-dioxide derivatives as potential selective COX-2 inhibitors” (Eur J Med Chem, 2019).

In series [1] the target is T1, Prostaglandin G/H synthase 1 (Ovis aries, UniProt P05979).
T1 sequence (P05979 whole entry): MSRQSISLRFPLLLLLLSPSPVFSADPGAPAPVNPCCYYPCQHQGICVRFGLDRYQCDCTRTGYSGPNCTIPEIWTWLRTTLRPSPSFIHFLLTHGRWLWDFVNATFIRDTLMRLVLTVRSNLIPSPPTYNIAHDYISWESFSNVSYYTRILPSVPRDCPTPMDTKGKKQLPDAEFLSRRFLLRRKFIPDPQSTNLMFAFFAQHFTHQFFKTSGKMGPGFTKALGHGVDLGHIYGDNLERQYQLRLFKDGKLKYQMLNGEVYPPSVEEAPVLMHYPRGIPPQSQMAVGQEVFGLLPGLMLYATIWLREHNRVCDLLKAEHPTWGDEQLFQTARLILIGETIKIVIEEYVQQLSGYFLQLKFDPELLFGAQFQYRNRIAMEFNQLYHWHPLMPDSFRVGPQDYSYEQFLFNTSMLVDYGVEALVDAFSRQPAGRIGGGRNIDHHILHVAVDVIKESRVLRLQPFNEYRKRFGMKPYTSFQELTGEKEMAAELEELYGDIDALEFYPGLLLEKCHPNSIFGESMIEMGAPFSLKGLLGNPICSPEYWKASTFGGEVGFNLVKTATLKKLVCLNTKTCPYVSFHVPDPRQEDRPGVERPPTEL
Put plainly: Inhibition of ovine COX1 assessed as reduction in oxidized TMPD using arachidonic acid as substrate preincubated for 5 mins followed by substrate addition and measured after 2 mins by colorimetric assay.

Series [2] relates to Rattus norvegicus. Put plainly: Antiinflammatory activity in albino rat assessed as inhibition of carrageenan-induced paw edema at 18 mg/kg, ip pretreated for 1 hr followed by carrageenan challenge and measured after 1 hr by caliper method relative to control. The format is functional. The procedure, abridged:
(§1)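 Carrageenin paw edema in male albino rats (150–200 g, n = 6 per group), 18 mg/kg i.p. 1 h before 0.1 mL 10% carrageenin into the right hind paw. Caliper thickness at 1–4 h. Percent edema inhibition derived from thickness change relative to the untreated control group.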
(The carrageenan paw model is a standard test of acute inflammation.)

In series [3] the test system is Rattus norvegicus. Put plainly: Antiinflammatory activity against carrageenan-induced paw oedema in albino rat assessed as hind paw thickness at 18 mg/kg, ip pretreated for 1 hr followed by carrageenan challenge and measured after 4 hrs by caliper method (reference value: 1.24 +/- 0.02 millimeter). The class given is functional. The procedure, abridged: (§2)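 Male albino rats, 150–200 g, six per group, housed at 27 °C on a 12/12 light-dark cycle. Given 18 mg/kg i.p.; control group left untreated. Right hind paw injected 1 h later with 0.1 mL 10% carrageenin. Paw thickness measured by skin caliper at 1, 2, 3 and 4 h after injection. Reported as mean ± S.D., n = 6; significance p < 0.05.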

The subject of series [4] is Rattus norvegicus. As to the kind of experiment: Antiinflammatory activity against carrageenan-induced paw oedema in albino rat assessed as hind paw thickness at 18 mg/kg, ip pretreated for 1 hr followed by carrageenan challenge and measured after 1 hr by caliper method (reference value: 0.73 +/- 0.03 millimeter). The format is functional. The procedure, abridged:
as §2

Series [5] has as its system Rattus norvegicus. Put plainly: Antiinflammatory activity in albino rat assessed as inhibition of carrageenan-induced paw edema at 18 mg/kg, ip pretreated for 1 hr followed by carrageenan challenge and measured after 4 hrs by caliper method relative to control. The format is functional. The procedure, abridged: as §1
Series [6] is described as follows: Ulcerogenicity in albino rat assessed as incidence of gastric ulceration at 18 mg/kg, po administrated once daily for 3 successive days and measured after 6 hrs from last dose relative to control. The format is toxicity, organism-based. Conditions: in vivo.
Series [7] concerns Rattus norvegicus. As to the kind of experiment: Antiinflammatory activity in albino rat assessed as inhibition of carrageenan-induced paw edema at 18 mg/kg, ip pretreated for 1 hr followed by carrageenan challenge and measured after 2 hrs by caliper method relative to control. The class given is functional. The procedure, abridged:
as §1

For series [8], the system named is Rattus norvegicus. Put plainly: Antiinflammatory activity against carrageenan-induced paw oedema in albino rat assessed as hind paw thickness at 18 mg/kg, ip pretreated for 1 hr followed by carrageenan challenge and measured after 2 hrs by caliper method (reference value: 0.84 +/- 0.02 millimeter). The format is functional. An outline of the steps:
as §2

Series [9] in a line: Ulcerogenicity in albino rat assessed as ulcer index at 18 mg/kg, po administrated once daily for 3 successive days and measured after 6 hrs from last dose (reference value: 0). The class given is toxicity, organism-based. The following applies: in vivo.
Series [10] deals with Rattus norvegicus. As to the kind of experiment: Antiinflammatory activity against carrageenan-induced paw oedema in albino rat assessed as hind paw thickness at 18 mg/kg, ip pretreated for 1 hr followed by carrageenan challenge and measured after 3 hrs by caliper method (reference value: 0.94 +/- 0.02 millimeter). The format is functional. The procedure, abridged: as §2

Series [11] relates to Rattus norvegicus. Put plainly: Antiinflammatory activity against carrageenan-induced paw oedema in albino rat assessed as hind paw thickness at 18 mg/kg, ip pretreated for 1 hr followed by carrageenan challenge and measured immediately by caliper method (reference value: 0.24 +/- 0.24 millimeter). The class given is functional.
The test system of series [12] is Rattus norvegicus. Put plainly: Antiinflammatory activity in albino rat assessed as inhibition of carrageenan-induced paw edema at 18 mg/kg, ip pretreated for 1 hr followed by carrageenan challenge and measured after 3 hrs by caliper method relative to control. The format is functional. The procedure, abridged:
as §1

Series [13] in a line: Ulcerogenicity in albino rat assessed as average severity score at 18 mg/kg, po administrated once daily for 3 successive days and measured after 6 hrs from last dose (reference value: 0). The following applies: in vivo. The class given is toxicity, organism-based.

On to `O=S(=O)(NCc1ccccc1)c1ccccc1-c1nnc(S)n1/N=C/c1ccc(Br)cc1`, for which the IC50 in [1] amounted to 4.21 µM.
Regarding `O=S(=O)(NCc1ccccc1)c1ccccc1-c1nnc(SCc2ccccc2)o1`, the IC50 in series [1] was 3.68 µM.
On the same count and under the same terms, the value for `COc1ccc(/C=N/n2c(S)nnc2-c2ccccc2S(=O)(=O)NCc2ccccc2)cc1` was 3.25 µM.
The same measure, in the same setting: the value for `O=C(N/N=C/c1ccc(Cl)cc1)C(C(=O)N/N=C/c1ccc(Cl)cc1)N1C(=O)c2ccccc2S1(=O)=O` was 7.65 µM; that for `O=C(N/N=C/c1ccccc1)C(C(=O)N/N=C/c1ccccc1)N1C(=O)c2ccccc2S1(=O)=O` was 1.98 µM.
For `O=C(N/N=C/c1ccc(F)cc1)C(C(=O)N/N=C/c1ccc(F)cc1)N1C(=O)c2ccccc2S1(=O)=O`, the inhibition in vivo at 18 mg/kg with Rattus norvegicus [2] came out at 50.7%; in the series on Rattus norvegicus [5] it was 54.3%; in the series on Rattus norvegicus [7], 52.4%; in the series on Rattus norvegicus [12], 54.2%. Besides, the Activity in the series on Rattus norvegicus [3] is 0.55 mm; with Rattus norvegicus [4] it was 0.36 mm; in [6], 100%; with Rattus norvegicus [8], 0.4 mm; in the series with Rattus norvegicus [10] it was 0.43 mm; in the series with Rattus norvegicus [11], 0.24 mm. In addition, the Activity in series [13] came out at 1.2. Also, in series [9], the UI is listed as 120. Also, the IC50 in [1] amounted to 2.78 µM.
On to `Nn1c(S)nnc1-c1ccccc1S(=O)(=O)NCc1ccccc1`, for which the inhibition in vivo at 18 mg/kg with Rattus norvegicus [2] stood at 39.7%; in the series on Rattus norvegicus [5], 49.2%; in the series with Rattus norvegicus [7] it was 42.9%; with Rattus norvegicus [12], 45.4%. The Activity worked out at 0.63 mm with Rattus norvegicus [3]; 0.44 mm in the series on Rattus norvegicus [4]; 100% in series [6]; 0.48 mm with Rattus norvegicus [8]; 0.56 mm in the series on Rattus norvegicus [10]; 0.24 mm with Rattus norvegicus [11]. Besides, in series [13], the Activity turned out to be 3.6. For the same compound, in series [9], the UI was determined as 360. Further, in series [1], the IC50 was found to be 2.98 µM.
`O=S(=O)(NCc1ccccc1)c1ccccc1-c1nnc(S)o1`: the IC50 in series [1] was 4.52 µM.
Same read-out and setting: in the case of `O=S(=O)(NCc1ccccc1)c1ccccc1-c1nnc(S)n1/N=C/c1ccccc1` it was 6.45 µM.
Take `Cc1cc(-c2ccccc2)n(C(=O)c2ccccc2S(=O)(=O)NC(C)C)n1`: the inhibition in vivo at 18 mg/kg is 56.2% in the series with Rattus norvegicus [2], 65.3% with Rattus norvegicus [5], 57.1% with Rattus norvegicus [7] and 59.6% with Rattus norvegicus [12]. In addition, the Activity in the series with Rattus norvegicus [3] turned out to be 0.43 mm; in the series on Rattus norvegicus [4] it was 0.32 mm; in series [6], 20%; in the series on Rattus norvegicus [8], 0.36 mm; in the series with Rattus norvegicus [10], 0.38 mm; with Rattus norvegicus [11] it was 0.24 mm. Also, the Activity in series [13] worked out at 0.2. Moreover, in [9], the UI worked out at 4. Moreover, the concentration for half-maximal inhibition (IC50) in series [1] is 9.24 µM.
For the compound `O=S(=O)(NCc1ccccc1)c1ccccc1-c1nnc(S)n1/N=C/c1ccc(Cl)cc1`, the IC50 in series [1] turned out to be 5.71 µM.
With `CC(C)NS(=O)(=O)c1ccccc1C(=O)N1N=C(c2ccccc2)CC1=O`, the inhibition in vivo at 18 mg/kg with Rattus norvegicus [2] is 42.5%; with Rattus norvegicus [5], 56.5%; in the series on Rattus norvegicus [7] it was 43.5%; in the series with Rattus norvegicus [12] it was 44.7%. Also, the Activity with Rattus norvegicus [3] was 0.54 mm; in the series with Rattus norvegicus [4] it was 0.42 mm; in series [6], 20%; in the series on Rattus norvegicus [8] it was 0.5 mm; in the series with Rattus norvegicus [10], 0.52 mm; in the series on Rattus norvegicus [11], 0.24 mm. In addition, in [13], the Activity was determined as 0.2. In addition, the UI in series [9] is 4. Moreover, the IC50 in series [1] stood at 12.2 µM.
Consider `CCSc1nnc(-c2ccccc2S(=O)(=O)NCc2ccccc2)o1`, for which, in series [1], the IC50 turned out to be 8.21 µM.
Take `Cc1cc(-c2ccccc2)n(C(=O)C(C(=O)n2nc(C)cc2-c2ccccc2)N2C(=O)c3ccccc3S2(=O)=O)n1`: the inhibition in vivo at 18 mg/kg in the series on Rattus norvegicus [2] is 50.7%; with Rattus norvegicus [5], 61.3%; in the series with Rattus norvegicus [7], 51.2%; in the series with Rattus norvegicus [12], 56.4%. Also, the Activity with Rattus norvegicus [3] worked out at 0.48 mm; with Rattus norvegicus [4], 0.36 mm; in series [6], 20%; in the series with Rattus norvegicus [8], 0.41 mm; with Rattus norvegicus [10] it was 0.41 mm; in the series with Rattus norvegicus [11] it was 0.24 mm. Further, in series [13], the Activity is listed as 0.2. In addition, the UI in [9] was found to be 4. In series [1], the IC50 came to 11.8 µM.
Take `Cc1ccc(-c2cc(C(F)(F)F)nn2-c2ccc(S(N)(=O)=O)cc2)cc1` [CELECOXIB]: the inhibition in vivo at 18 mg/kg with Rattus norvegicus [2] was determined as 43.8%; in the series with Rattus norvegicus [5] it was 62.9%; with Rattus norvegicus [7] it was 47.6%; in the series with Rattus norvegicus [12], 53.2%. For the same compound, the Activity in the series with Rattus norvegicus [3] is reported as 0.46 mm; in the series with Rattus norvegicus [4], 0.41 mm; in series [6], 0%; in the series on Rattus norvegicus [8] it was 0.44 mm; with Rattus norvegicus [10], 0.44 mm; in the series with Rattus norvegicus [11] it was 0.24 mm. Also, the Activity in series [13] is 0. Also, the UI in series [9] turned out to be 3.
For `COc1ccc2c(c1)c(CC(=O)O)c(C)n2C(=O)c1ccc(Cl)cc1` [INDOMETHACIN], the Activity was determined as 100% in series [6] and 4.8 in [13]. In addition, the UI in series [9] came to 480.

One may read the IC50 as the concentration that gives 50% inhibition. Broadly, the inhibition in vivo is the share of the control response that was lost under treatment.
